# Test results from ChEMBL document CHEMBL4177600, “Identification of novel PI3K inhibitors through a scaffold hopping strategy” (Bioorg Med Chem Lett, 2017).
# Experiments:
# Mus musculus [1] = assay: Time at which plasma concentration stays above cellular EC50 for inhibition of AKT phosphorylation in BALB-C mouse at 9 mg/kg, po measured up to 8 hrs by LC-MS/MS analysis; conditions: in vivo
# Mus musculus [2] = assay: Clearance in BALB-C mouse at 3 mg/kg, iv by LC-MS/MS analysis relative to hepatic blood flow; type: ADME, organism-based; conditions: in vivo
# [3] = Cmax in BALB-C mouse at 9 mg/kg, po by LC-MS/MS analysis; type: ADME, organism-based; parameters: dose 9 mg/kg, route oral; conditions: in vivo
# How it was run: (§1)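 BALB-C mice dosed IV (10% NMP/50% PEG300/40% saline) or PO (10% NMP/90% PEG300). Plasma sampled at 6 (IV) or 8 (PO) time points; compound measured by LC/MS/MS. Parameters from bicompartmental model fit; each value is the mean of 3 independent samples.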
# [4] = Half-life in BALB-C mouse at 9 mg/kg, po by LC-MS/MS analysis; type: ADME, organism-based; conditions: in vivo
# How it was run: as §1
# [5] = Volume of distribution in BALB-C mouse at 3 mg/kg, iv by LC-MS/MS analysis; type: ADME, organism-based; conditions: in vivo
# How it was run: (§2)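 BALB-C mice dosed IV in 10% NMP/50% PEG300/40% saline or PO in 10% NMP/90% PEG300. Plasma sampled at 6 (IV) or 8 (PO) time points and quantified by LC/MS/MS. Parameters come from a bicompartmental model fit; values are means of 3 independent samples. Plasma levels were compared with AKT-P EC50 from U2OS cells converted to ng/ml.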
# [6] = Tmax in BALB-C mouse at 9 mg/kg, po by LC-MS/MS analysis; type: ADME, organism-based; conditions: in vivo
# How it was run: as §2
# [7] = Clearance in BALB-C mouse at 3 mg/kg, iv by LC-MS/MS analysis; type: ADME, organism-based; conditions: in vivo
# How it was run: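 Mice (BALB-C) given IV dose in 10% NMP/50% PEG300/40% saline; plasma sampled at 6 times, levels by LC/MS/MS.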
# [8] = Oral bioavailability in BALB-C mouse at 9 mg/kg by LC-MS/MS analysis; type: ADME, organism-based; conditions: in vivo
# How it was run: as §2
# U2OS [9] = assay: Inhibition of AKT phosphorylation in human U2OS cells
# Mus musculus [10] = assay: Time at which plasma concentration stays above cellular EC50 for inhibition of AKT phosphorylation in BALB-C mouse at 10 mg/kg, po measured up to 24 hrs by LC-MS/MS analysis; type: organism-based; conditions: in vivo
# How it was run: as §2
# [11] = AUC (infinity) in BALB-C mouse at 10 mg/kg, po by LC-MS/MS analysis; type: ADME, organism-based; parameters: dose 10 mg/kg, time infinity, route oral; conditions: in vivo
# How it was run: as §1
# [12] = Tmax in BALB-C mouse at 10 mg/kg, po by LC-MS/MS analysis; type: ADME, organism-based; conditions: in vivo
# How it was run: as §2
# [13] = Oral bioavailability in BALB-C mouse at 10 mg/kg by LC-MS/MS analysis; type: ADME, organism-based; conditions: in vivo
# How it was run: as §2
# [14] = Half-life in BALB-C mouse at 10 mg/kg, po by LC-MS/MS analysis; type: ADME, organism-based; conditions: in vivo
# How it was run: as §1
# [15] = Tmax in BALB-C mouse at 5 mg/kg, po by LC-MS/MS analysis; type: ADME, organism-based; conditions: in vivo
# How it was run: as §2
# U2OS [16] = assay: Inhibition of AKT phosphorylation in human U2OS cells; remark: listed apart in the source
# Mus musculus [17] = assay: Time at which plasma concentration stays above cellular EC50 for inhibition of AKT phosphorylation in BALB-C mouse at 5 mg/kg, po measured up to 24 hrs by LC-MS/MS analysis; type: organism-based; conditions: in vivo
# How it was run: as §2
# [18] = Oral bioavailability in BALB-C mouse at 5 mg/kg by LC-MS/MS analysis; type: ADME, organism-based; conditions: in vivo
# How it was run: as §2
# [19] = Half-life in BALB-C mouse at 5 mg/kg, po by LC-MS/MS analysis; type: ADME, organism-based; conditions: in vivo
# How it was run: as §1
# [20] = AUC (infinity) in BALB-C mouse at 5 mg/kg, po by LC-MS/MS analysis; type: ADME, organism-based; parameters: dose 5 mg/kg, route oral, time infinity; conditions: in vivo
# How it was run: as §1
# [21] = Cmax in BALB-C mouse at 5 mg/kg, po by LC-MS/MS analysis; type: ADME, organism-based; parameters: dose 5 mg/kg, route oral; conditions: in vivo
# How it was run: as §1
structure (smiles),measurement,setting,value
CS(=O)(=O)N1CCN(Cc2cc3c(N4CCOCC4)nc(-c4cnc(N)nc4)cn3n2)CC1,Time,Mus musculus [1],> 8 h
same,CL,Mus musculus [2],< 50%
same,Cmax,[3],938 ng/mL
same,half-life,[4],2.84 h
same,Vd,[5],0.6 L/kg
same,Tmax,[6],1 h
same,clearance,[7],10.8 mL/min/kg
same,bioavailability,[8],29.5%
same,EC50,U2OS [9],0.01444 µg/mL
CS(=O)(=O)N1CCN(Cc2nc3c(N4CCOCC4)nc(-c4cnc(N)nc4)cn3n2)CC1,Time,Mus musculus [10],> 12 h
same,AUC(0-inf),[11],4690 ng·h/mL
same,Tmax,[12],1 h
same,bioavailability,[13],88%
same,half-life,[14],5.28 h
CS(=O)(=O)N1CCN(Cc2nc3c(N4CCOCC4)nc(-c4cnc(N)nc4)c(Cl)n3n2)CC1,Tmax,[15],1 h
same,EC50,U2OS [16],0.03491 µg/mL
same,Time,Mus musculus [17],> 12 h
same,bioavailability,[18],73.1%
same,half-life,[19],2.7 h
same,AUC(0-inf),[20],5650 ng·h/mL
same,Cmax,[21],1050 ng/mL
